This passage reports activation and inhibition results from PubChem BioAssay.

Assay [1] concerns the target Oxysterols receptor LXR-beta (Homo sapiens) (UniProt P55055). The experiment in a line: nonspecific reporter activation via LXR – cell-based, luminescence, HEK293, H. contortus campaign, counter-screen for hcDAF-12 agonist project, confirmation (AID 743027). The settings on record: HEK293 Gal4-LXR tk-luc reporter, 24 h, at 6.8 µM, stronger effect = higher value, normalized: DMSO 0%, positive control 100%. The procedure, abridged:
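System: HEK293 cells transfected with Gal4-LXR vector plus GAL4-driven tk-luciferase reporter / Replicates: triplicate wells per compound / Detection: luciferase luminescence read with One-Glo reagent / Read-out basis: % activation / Timing: 24 h compound exposure at 37 °C, 5% CO2 / Benchmarks: DMSO low control, positive-control high control / Compound dosing: 6.8 µM single dose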
Background: A counterscreen serves to expose hits that act by an unwanted route or on another target.

The subject of assay [2] is Nuclear hormone receptor DAF-12 (Haemonchus contortus). Nature of the assay: hcDAF-12 luciferase reporter activation, retest – cell-based, luminescence, HEK293, lit1-tk-luc, triplicate, confirmation (AID 743032;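 active means mean activation across triplicate tests above the threshold derived from the earlier primary screen, cut at about 5.5% in these data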;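 further: 0% = DMSO only wells and 100% = 3 µM Δ7-dafachronic acid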). The settings on record: HEK293 hcDAF-12 lit1-tk-luc reporter, at 6.8 µM, stronger effect = higher value, % of Δ7-dafachronic acid response.
Assay [3] has as its system DAF-12 nuclear receptor (Heterodera glycines), GAL4-LBD fusion. The experiment in a line: hgDAF-12 GAL4 fusion reporter activation, retest – cell-based, luminescence, HEK293, GAL4-LBD fusion, confirmation (AID 743050;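 active means mean activation over triplicate wells above the hit cutoff derived from the earlier primary screen, cut at about 11% in these data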;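 further: 0% = DMSO low control and 100% = 2 mM sodium butyrate high control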). The settings on record: HEK293 GAL4-hgDAF12 luciferase reporter, agonist mode; at 6.8 µM; stronger effect = higher value; percent of butyrate response.
Assay [4] addresses Oxysterols receptor LXR-beta (Homo sapiens) (UniProt P55055). The experiment in a line: nonspecific reporter activation via LXR – cell-based, luminescence, HEK293, H. glycines campaign, counter-screen for hgDAF-12 agonist project, confirmation (AID 743051;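 active means mean activation of the triplicate above a set limit carried over from the primary screen, none filed active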). The settings on record: HEK293 Gal4-LXR luciferase reporter, 24 h; at 6.8 µM; stronger effect = higher value. The procedure, abridged:
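Assay system: Gal4-LXR luciferase reporter HEK293 cells; times: 3 h cell plating, then 24 h compound exposure at 37 °C; signal: luciferase luminescence; benchmarks: DMSO low control, 0.68% final; replication: n 3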

Assay [5] has as its target Galanin receptor type 2 (Homo sapiens) (UniProt O43603). The experiment in a line: blockers of human galanin receptor 2 – cell-based, confirmation (AID 866; in the data active means inhibition above about 27%;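 further: cells stimulated with galanin at about its EC80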). The settings on record: GALR2-expressing cells, antagonist mode, at 4 µM, stronger effect = higher value.
Assay [6] in a line: nonspecific BLA reporter inhibition – CHO NFAT-bla cells, FRET readout, counter-screen for GALR2 antagonist project, confirmation (AID 867;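 active means inhibition above the mean inhibition across tested compounds plus 3 SD, cut at about 27% in these data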;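 further: 0% = 500 nM thapsigargin stimulated wells and 100% = unstimulated BSA only wells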). The settings on record: beta-lactamase FRET, thapsigargin-stimulated, at 4.2 µM, stronger effect = higher value.

Molecules are shown by their SMILES. The list shows a part of the results. Values without a mark were called inactive. Calls of active or inactive are those of the source.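 How the source made its calls, unless noted: active means mean percent activation of the reporter above a cutoff set as the average over tested compounds plus their standard deviation; inactive means the rest.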

Chain of Oxysterols receptor LXR-beta (Homo sapiens) (P55055 whole entry, looked up, the tested form may be a part): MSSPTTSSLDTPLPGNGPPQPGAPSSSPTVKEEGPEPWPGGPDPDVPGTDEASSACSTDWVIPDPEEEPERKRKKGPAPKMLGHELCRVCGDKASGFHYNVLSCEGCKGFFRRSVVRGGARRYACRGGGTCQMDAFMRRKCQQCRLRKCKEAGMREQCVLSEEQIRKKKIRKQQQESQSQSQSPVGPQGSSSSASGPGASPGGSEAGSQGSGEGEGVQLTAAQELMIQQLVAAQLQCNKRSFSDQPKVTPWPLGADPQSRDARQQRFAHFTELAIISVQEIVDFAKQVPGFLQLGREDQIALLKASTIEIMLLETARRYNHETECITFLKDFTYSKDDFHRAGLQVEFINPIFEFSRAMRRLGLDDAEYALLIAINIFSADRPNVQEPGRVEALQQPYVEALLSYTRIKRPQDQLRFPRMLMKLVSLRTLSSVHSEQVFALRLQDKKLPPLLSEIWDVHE
Chain of Galanin receptor type 2 (Homo sapiens) (O43603 whole entry, looked up): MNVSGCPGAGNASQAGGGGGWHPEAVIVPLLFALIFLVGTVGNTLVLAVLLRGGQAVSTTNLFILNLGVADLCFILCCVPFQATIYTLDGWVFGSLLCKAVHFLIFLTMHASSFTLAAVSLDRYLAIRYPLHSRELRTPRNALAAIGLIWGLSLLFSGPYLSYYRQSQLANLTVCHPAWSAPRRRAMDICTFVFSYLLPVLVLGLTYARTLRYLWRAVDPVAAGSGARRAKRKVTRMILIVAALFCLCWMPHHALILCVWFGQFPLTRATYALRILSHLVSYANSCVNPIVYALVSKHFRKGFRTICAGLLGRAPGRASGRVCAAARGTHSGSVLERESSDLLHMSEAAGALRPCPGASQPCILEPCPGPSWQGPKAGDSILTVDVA

As to `Cc1cc(C)nc(Nc2n[nH]c(-c3ccccc3N)n2)n1`, the activation in assay [1] was 2.12%; in assay [2], 8.91% (active).

In the case of `COc1ccc(OCc2cc(C(=O)N3CCCC3)no2)c2ccccc12`, the activation in assay [1] is 0.67%; in assay [2], 8.88% (active).

For `COc1ccc(C2CC(c3cccs3)=Nc3ccccc3S2)cc1OC` (centres undefined), the activation was -0.03% in assay [1] and 2.78% in assay [2].

Turning to `Cc1ccnc(NC(=O)c2ccoc2C)c1`, the activation in assay [1] is 0.3%; in assay [2], 3.77%.

As for `CCc1ccc(NC(=O)N2CCc3ccccc3C2)cc1`, the activation in assay [1] was 0.65%; in assay [2], 7.24% (active).

As for `NS(=O)(=O)c1ccccc1NC(=O)c1c(O)c2ccccc2[nH]c1=O`, the activation in assay [1] was 1.36%; in assay [2], 9.27% (active).

Turning to `C/C(=N\NC(=O)OC(C)(C)C)c1ccc[nH]1`, the activation in assay [3] is 13.8% (active); in assay [4], 0.45%.

Regarding `CN1CCN(c2ccc(NC(=O)c3ccc4c(c3)OCCO4)cc2Cl)CC1`, the activation was 1.56% in assay [1], 6.28% (active) in assay [2], 9.5% in assay [3] and 0.88% in assay [4].

As for `O=C(Nc1ncccc1O)c1ccc(C(=O)c2ccccc2)cc1`, the activation in assay [1] was 1.21%; in assay [2] it was 8.51% (active); in assay [3], 84.2% (active); in assay [4], 0.71%.

Take `Cc1cccc(NC(=O)c2ccc3ccccc3n2)n1`: the activation in assay [1] was 1.06%; in assay [2], 10.5% (active); in assay [3], 17% (active); in assay [4] it was 0.69%.

Consider `O=C(Nc1ccc(C2CC2(Cl)Cl)cc1)c1cccc([N+](=O)[O-])c1` (centres undefined), for which the activation was 15.2% (active) in assay [3] and 0.56% in assay [4].

For the compound `COc1ccc(C2=NN(C(=O)c3ccccc3C(=O)O)C(c3ccccc3O)C2)cc1` (centres undefined), the activation in assay [1] was 0.16%; in assay [2] it was 2.72%; in assay [3], 4.93%; in assay [4], 0.19%.

`Clc1ccc(Nc2ccc3ccccc3n2)cc1`: the activation in assay [1] was 2.07%; in assay [2], 15% (active); in assay [3], 28.6% (active); in assay [4] it was 1.31%.

As for `Cc1ccnc(Nc2nc3ccccc3s2)n1`, the activation was 1.72% in assay [1], 18.5% (active) in assay [2], 15% (active) in assay [3] and 1.12% in assay [4].

As to `Cc1cc(N=Nc2ccc3ccccc3c2)ccc1O`, the activation in assay [1] was 1.85%; in assay [2] it was 8.43% (active); in assay [3], 24.5% (active); in assay [4], 1.16%.

As to `NC(=O)c1ccccc1N=Cc1ccc2ccccc2c1`, the activation is 0.6% in assay [1], 5.79% (active) in assay [2], 15.7% (active) in assay [3] and 0.4% in assay [4].

As for `Oc1cccc2ccc(/C=C/c3ccc(Br)s3)nc12`, the activation was 1.05% in assay [1], 13.8% (active) in assay [2], 15.8% (active) in assay [3] and 0.56% in assay [4].

With `Oc1ccccc1-c1cc(-c2ccc(Cl)cc2)n[nH]1`, the activation was 1.85% in assay [1], 14.7% (active) in assay [2], 29.5% (active) in assay [3] and 1.15% in assay [4].

For `Cn1c(=NC(=O)C2CC2)sc2cc(F)cc(F)c21`, the activation in assay [1] is -0.11%; in assay [2], 5.5%; in assay [3] it was 5.29%; in assay [4] it was 0.25%.

Take `O=C(NC(=O)c1ccccc1)Nc1ccccc1O`: the activation in assay [1] was 1.94%; in assay [2], 13.2% (active); in assay [3], 19.6% (active); in assay [4], 1.13%.

On to `Cc1ccc(-n2cc3ccc([N+](=O)[O-])cc3n2)cc1`, for which the activation in assay [1] was 2.14%; in assay [2], 6.7% (active); in assay [3], 22.6% (active); in assay [4], 0.97%.

Consider `CCOC(=O)c1cn[nH]c1NC(=S)Nc1ccccc1`, for which the activation in assay [1] was 1.51%; in assay [2] it was 4.78%; in assay [3], 15.6% (active); in assay [4] it was 1.01%.

Regarding `Brc1ccc2nc(N3CCCC3)sc2c1`, the activation in assay [1] is 0.77%; in assay [2], 5.13%; in assay [3], 12.5% (active); in assay [4], 0.64%.

Take `OC(c1ccccc1)c1nc(-c2cnc3ccccc3c2)cs1` (centres undefined): the activation in assay [1] was 1.85%; in assay [2], 6.14% (active); in assay [3] it was 26.4% (active); in assay [4] it was 0.98%.

With `O=C(Nc1ccccc1)Nc1nc2ccccc2s1`, the activation was 1.95% in assay [1], 9.44% (active) in assay [2], 20.4% (active) in assay [3] and 1.06% in assay [4].

Consider `Cc1ccc(NC(=O)c2cc3ccccc3o2)cc1`, for which the activation in assay [1] is 1.5%; in assay [2], 7.27% (active); in assay [3], 22% (active); in assay [4], 0.74%.

In the case of `O=C(Nc1ncccc1O)c1ccc(S(=O)(=O)N2CCCC2)cc1`, the activation is 14.2% (active) in assay [3] and 0.03% in assay [4].

`Cn1c(NC(=O)c2ccccc2)nc2ccccc21`: the activation in assay [1] is 1.51%; in assay [2] it was 16.7% (active); in assay [3], 19.1% (active); in assay [4], 0.86%.

As for `c1cnc(N2CCN(c3ccc4ccccc4n3)CC2)nc1`, the activation in assay [1] is 0.85%; in assay [2] it was 5.39%; in assay [3] it was 16.9% (active); in assay [4], 0.78%.

On to `Brc1ccccc1C1N=C(c2ccccc2)NO1` (centres undefined), for which the activation in assay [1] was 1.08%; in assay [2] it was 11.3% (active); in assay [3] it was 19.6% (active); in assay [4], 0.87%.

Turning to `O=C(c1cnn(-c2ccc(Cl)cc2)c1)c1ccccc1O`, the activation in assay [1] is 1.48%; in assay [2] it was 7.41% (active); in assay [3], 12.9% (active); in assay [4], 0.81%.

As for `Cc1ccnc(NC(=O)CCNS(=O)(=O)c2ccc(C)c(C)c2)c1`, the activation was 1.16% in assay [1], 5.73% (active) in assay [2], 17.9% (active) in assay [3] and 0.55% in assay [4].

Take `COc1ccc2nc(-c3ccccn3)ccc2c1`: the activation is 1.86% in assay [1], 11.8% (active) in assay [2], 16.7% (active) in assay [3] and 1.05% in assay [4].

`COc1ccc(CNC(=O)c2ccc3oc(C(C)C)nc3c2)cc1`: the activation is 0.72% in assay [1] and 2.54% in assay [2].

Turning to `Cc1cc(OCc2cc(C(=O)NCc3cc(C(C)C)no3)no2)cc(C)c1Cl`, the activation is 0.91% in assay [1], 7.69% (active) in assay [2], 20.9% (active) in assay [3] and 0.62% in assay [4].

Regarding `Cc1ccc(OCc2nc3ccccc3n2C)cc1`, the activation in assay [1] was 1.32%; in assay [2], 5.18%.

For orientation: inhibition means the change of the read-out against control, counted positive when it falls. `Cn1c(-c2ccco2)nc2cc3ccccc3cc21`: the inhibition was 32.7% (active) in assay [5] and 15.4% in assay [6]. Further, the activation in assay [1] is 2.33%; in assay [2], 17.3% (active).

Take `CCOc1ccc(OCc2cccc(C(=O)N(CC)CC)c2)cc1`: the activation in assay [3] is 19.5% (active); in assay [4] it was 0.78%.

Regarding `CC(=O)Nc1cccc(C(=O)OCC(=O)c2ccc3c(c2)OCO3)c1`, the activation is 1.92% in assay [1], 8.03% (active) in assay [2], 16.6% (active) in assay [3] and 1.1% in assay [4].

Consider `Brc1ccc(-c2noc(-c3ccccc3)n2)o1`, for which the activation in assay [1] was 0.77%; in assay [2] it was 7.78% (active); in assay [3], 18.7% (active); in assay [4], 0.75%.

As for `Cc1ccc(SCCSc2ncccn2)cc1`, the activation in assay [1] was 1.19%; in assay [2] it was 7.13% (active); in assay [3] it was 14.6% (active); in assay [4], 0.89%.

As to `Cc1cccc(/C(N)=N/OC(=O)c2ccccc2Cl)c1`, the activation in assay [1] is 2.08%; in assay [2] it was 15.3% (active); in assay [3], 21.4% (active); in assay [4] it was 1.18%.
